Data reported in article PMC9753112 (ACS Omega, 2022).
Values after ≈ are worked out from the molar mass of the structure shown. Values joined by “and” are separate entries in the source; they are usually repeats but may differ in a detail not shown here. Equal entries are not always repeated. “Also recorded” adds a separate entry of the source. Where two headings read alike, the source gives them in different places.

What was measured:
[1] = system: HepG2 cells; assay: MTT cytotoxicity assay, HepG2 cells; assay type: cell-based; conditions: Homo sapiens, HepG2, read-out: IC50 (HepG2)
Procedure, shortened: (§1)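 Cells grown in medium with 10% FBS and 1% penicillin-streptomycin under CO2 at 37 °C and seeded at 5 × 10^4 per well. They were exposed to the test compound at 0.01, 0.1, 1, 10 and 100 μM, and viability was read by MTT absorbance as percent of control. IC50 came from dose-response curves, averaged over three independent trials.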

[2] = system: MCF-7 cells; assay: MTT cytotoxicity assay, MCF-7 cells; assay type: cell-based; conditions: for IC50: Homo sapiens; for cytotoxicity in words: against MCF-7 and HepG2 cells
Procedure, shortened: as §1

[3] = system: solid Ehrlich carcinoma cells; assay: In vivo solid Ehrlich carcinoma
[4] = target: PARP-1 (Homo sapiens, UniProt P09874); assay: PARP-1 enzyme inhibition; assay type: biochemical
[5] = target: EGFR (Homo sapiens, UniProt P00533); assay: EGFR enzyme inhibition; assay type: biochemical
[6] = system: normal cell lines MCF-10A and THLE2; assay: MTT assay on normal breast; assay type: cell-based
Procedure, shortened: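 Normal breast MCF-10A and normal liver THLE2 cells, cultured with 10% FBS and 1% penicillin-streptomycin under CO2 at 37 °C. They were seeded at 5 × 10^4 per well and treated with the test compound at 0.01–100 μM. MTT absorbance gave percent viability versus untreated control.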

[7] = system: MCF-7 cells; assay: Cell cycle analysis; assay type: cell-based
Procedure, shortened: (§2)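 DNA content of untreated and treated cells was measured by flow cytometry as histograms. The percentage of cells in each cycle phase was compared before and after 48 h exposure.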

[8] = system: HepG2 cells; assay: Cell cycle analysis; assay type: cell-based
Procedure, shortened: as §2

[9] = system: MCF-7 cells; assay: Annexin V/PI apoptosis-necrosis assessment, MCF-7; assay type: cell-based; conditions: MCF-7, IC50 dose, 48 h
[10] = system: HepG2 cells; assay: Annexin V/PI apoptosis-necrosis assessment, HepG2; assay type: cell-based; conditions: HepG2, IC50 dose, 48 h
[11] = system: HEPG-2; conditions: antiproliferative activity ref 29; cited from earlier work
[12] = system: MCF-7; conditions: antiproliferative activity ref 29; cited from earlier work
[13] = system: MCF-7 cells; conditions: read-out: IC50 (MCF-7 cells); cytotoxic action ref 32; cited from earlier work
[14] = SEC-bearing mice, 5 mg/kg BW IP, seven doses, mean ± SD n = 6
[15] = SEC-bearing mice, 5 mg/kg BW IP, seven doses, mean ± SD n = 6, 5 mg/kg
[16] = SEC-bearing mice, after treatment

Chain of PARP-1 (P09874 whole entry): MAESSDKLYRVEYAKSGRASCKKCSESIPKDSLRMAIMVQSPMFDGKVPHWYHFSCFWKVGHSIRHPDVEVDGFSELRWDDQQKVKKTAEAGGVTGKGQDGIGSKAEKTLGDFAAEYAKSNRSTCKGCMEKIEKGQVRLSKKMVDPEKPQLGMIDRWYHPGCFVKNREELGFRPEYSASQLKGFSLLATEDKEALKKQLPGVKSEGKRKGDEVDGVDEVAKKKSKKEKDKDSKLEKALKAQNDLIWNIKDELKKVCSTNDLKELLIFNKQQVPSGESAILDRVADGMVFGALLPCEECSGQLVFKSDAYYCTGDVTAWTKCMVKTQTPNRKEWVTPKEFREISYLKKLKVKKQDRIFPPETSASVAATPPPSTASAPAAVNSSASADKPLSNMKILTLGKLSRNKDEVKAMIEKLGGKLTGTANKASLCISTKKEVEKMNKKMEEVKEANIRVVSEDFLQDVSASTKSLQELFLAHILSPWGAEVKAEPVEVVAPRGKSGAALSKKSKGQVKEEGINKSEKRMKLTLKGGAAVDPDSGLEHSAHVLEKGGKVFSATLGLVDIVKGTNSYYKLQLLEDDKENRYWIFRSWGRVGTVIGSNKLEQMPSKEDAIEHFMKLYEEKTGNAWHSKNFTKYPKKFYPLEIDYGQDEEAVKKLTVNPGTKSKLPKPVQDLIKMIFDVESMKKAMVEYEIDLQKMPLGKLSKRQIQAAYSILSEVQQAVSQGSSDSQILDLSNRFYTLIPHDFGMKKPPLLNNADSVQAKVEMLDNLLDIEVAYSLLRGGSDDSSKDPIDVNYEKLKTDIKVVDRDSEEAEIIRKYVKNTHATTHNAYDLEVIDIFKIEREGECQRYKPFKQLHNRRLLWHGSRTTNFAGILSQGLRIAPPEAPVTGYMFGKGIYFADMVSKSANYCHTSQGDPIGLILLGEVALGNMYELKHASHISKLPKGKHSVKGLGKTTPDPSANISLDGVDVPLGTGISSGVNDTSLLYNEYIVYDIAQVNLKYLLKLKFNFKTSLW
Chain of EGFR (P00533 25-1210): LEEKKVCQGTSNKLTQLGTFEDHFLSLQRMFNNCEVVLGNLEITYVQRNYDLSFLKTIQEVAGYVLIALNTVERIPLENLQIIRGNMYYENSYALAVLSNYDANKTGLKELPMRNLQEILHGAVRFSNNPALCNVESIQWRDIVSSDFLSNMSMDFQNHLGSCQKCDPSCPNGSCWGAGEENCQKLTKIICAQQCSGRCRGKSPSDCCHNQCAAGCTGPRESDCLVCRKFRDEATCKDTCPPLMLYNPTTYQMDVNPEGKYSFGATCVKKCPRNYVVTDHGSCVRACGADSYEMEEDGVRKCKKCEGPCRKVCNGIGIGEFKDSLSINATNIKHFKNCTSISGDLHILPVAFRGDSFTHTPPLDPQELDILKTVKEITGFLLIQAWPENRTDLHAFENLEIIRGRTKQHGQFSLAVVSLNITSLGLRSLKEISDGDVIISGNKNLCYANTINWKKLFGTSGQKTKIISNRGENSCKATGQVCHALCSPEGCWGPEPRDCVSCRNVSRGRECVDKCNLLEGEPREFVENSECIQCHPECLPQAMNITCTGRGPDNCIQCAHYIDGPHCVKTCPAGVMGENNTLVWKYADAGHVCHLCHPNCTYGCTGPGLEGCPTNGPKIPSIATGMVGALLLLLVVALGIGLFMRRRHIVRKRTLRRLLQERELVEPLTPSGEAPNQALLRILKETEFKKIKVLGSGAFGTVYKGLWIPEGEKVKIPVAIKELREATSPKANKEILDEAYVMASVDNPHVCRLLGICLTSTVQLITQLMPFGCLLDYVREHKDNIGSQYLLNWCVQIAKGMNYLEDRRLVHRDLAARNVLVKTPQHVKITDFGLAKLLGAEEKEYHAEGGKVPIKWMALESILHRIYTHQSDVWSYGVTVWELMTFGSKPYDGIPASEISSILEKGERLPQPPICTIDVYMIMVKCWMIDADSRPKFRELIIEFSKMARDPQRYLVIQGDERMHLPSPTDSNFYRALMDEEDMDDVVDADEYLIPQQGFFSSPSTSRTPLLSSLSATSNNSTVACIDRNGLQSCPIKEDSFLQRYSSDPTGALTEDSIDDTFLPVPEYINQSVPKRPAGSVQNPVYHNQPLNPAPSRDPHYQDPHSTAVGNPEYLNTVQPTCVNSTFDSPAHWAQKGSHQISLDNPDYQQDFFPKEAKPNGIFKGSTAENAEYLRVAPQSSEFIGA

`O=C(NNC(=S)Nc1ccccc1)c1cc2ccccc2[nH]1` [2a, 1-(1H-Indol-2-yl-carbonyl)-4-Phenyl-thiosemicarbazide] gave an IC50 [1] of 12400 nM.

For `S=c1[nH]nc(-c2cc3ccccc3[nH]2)n1-c1ccccc1` [3a, 5-(1H-Indol-2-yl)-4-phenyl-1,2,4-triazole-3(4H)-thione], the IC50 [1] was 7390 nM.

`S=c1[nH]nc(-c2cc3ccccc3[nH]2)n1-c1ccc(Cl)cc1` [3b, 4-(4-Chlorophenyl)-5-(1H-indol-2-yl)-2H-1,2,4-triazole-3(4H)-thione] showed an IC50 [1] of 17200 nM and an IC50 ([2]; MCF7, read-out: IC50 (MCF-7)) of 14200 nM.

In the case of `O=c1[nH]cc(F)c(=O)[nH]1` [5-FU, reference compound], the “tumor inhibition ratio (TIR%)” value ([3]; SEC-bearing mice, 5 mg/kg BW IP, seven doses) is reported as 65.7% and the tumor volume [3, 14] is reported as 114 mm^3.

Compound `OCCSc1nnc(-c2cc3ccccc3[nH]2)n1-c1ccccc1` [12a, 3-(2-Hydroxyeth-1-ylsulfanyl)-5-(1H-indol-2-yl)-4-phenyl-1,2,4-triazole] has an IC50 [1] of 16300 nM, an IC50 ([2]; MCF7, read-out: IC50 (MCF-7)) of 12100 nM and an IC50 ([2]; MCF7, read-out: IC50 range) of 6210 to 16300 nM. For the same compound, the cytotoxicity in words [2] was “moderate activity”.

For `OCCSc1nnc(-c2cc3ccccc3[nH]2)n1-c1ccc(Cl)cc1` [12b, 4-(4-Chlorophenyl)-3-(2-hydroxyeth-1-ylsulfanyl)-5-(1H-indol-2-yl)-1,2,4-triazole], the IC50 [1] was 3210 nM, the IC50 [4] was 2.13 nM and the IC50 [5] was 78.1 nM. The IC50 ([2]; MCF7, read-out: IC50 (MCF-7)) was 2670 nM, the cytotoxicity in words [2] was “potent cytotoxicity” and the inhibition at 100 µM ([6]; read-out: cell inhibition) was 80%.

For `CC(O)CSc1nnc(-c2cc3ccccc3[nH]2)n1-c1ccccc1` (stereo not drawn) [13a, 3-(2-Hydroxyprop-1-ylsulfanyl)-5-(1H-indol-2-yl)-4-phenyl-1,2,4-triazole], the IC50 [1] was 8910 nM, the IC50 [4] was 21.6 nM and the IC50 [5] was 140 nM. The IC50 ([2]; MCF7, read-out: IC50 (MCF-7)) was 6210 nM, the IC50 ([2]; MCF7, read-out: IC50 range) was 6210 to 16300 nM and the cytotoxicity in words [2] was “moderate activity”.

With `CC(O)CSc1nnc(-c2cc3ccccc3[nH]2)n1-c1ccc(Cl)cc1` (stereo not drawn) [13b, 4-(4-Chlorophenyl)-3-(2-hydroxyprop-1-ylsulfanyl)-5-(1H-indol-2-yl)-1,2,4-triazole] the IC50 [1] was 320 nM, the IC50 [4] was 1.24 nM and the IC50 [5] was 62.4 nM. The “cell cycle arrest phase” value ([7]; MCF-7) was “arrested cell division at the G2/M phase”, the “%DIP G2/M” value ([7]; MCF-7, 1.07 μM, 48 h) was 26.4% and the IC50 ([2]; MCF7, read-out: IC50 (MCF-7)) was 1070 nM. The cytotoxicity in words [2] was “potent cytotoxicity”, the “histopathological examination of liver tissues” value ([3]; SEC-bearing mice treated) was “improvement in liver tissues and retained them near normal; also recorded: Mild hydropic degeneration of hepatocytes” and the tumor volume [3, 14] was 129.6 ± 13.6 mm^3. The Hb [3, 15] was 7.29 g/dL, the total protein [3, 15] was 5.6 g/dL and 5.6 ± 0.39 g/dL and the tumor weight [3, 15] was 74.6 mg and 74.6 ± 2.79 mg. The “tumor inhibition ratio (TIR%)” value ([3]; SEC-bearing mice, 5 mg/kg BW IP, seven doses, 5 mg/kg) was 66.7% and 66.7 ± 1.06%, the “ALT” value [3, 16] was 50.6 U/L and the “AST” value [3, 16] was 60.3 U/L. For the same compound, the “WBC” value [3, 16] was 4360 L⁻¹, the “cell cycle arrest phase” value ([8]; HepG2) was “arrested cell division at the S phase” and the “%DIP S” value ([8]; HepG2, 0.32 μM, 48 h) was 45.21%. The “toxicity to healthy cells” value ([6]; normal cells) was “no toxicity to healthy cells”, the early apoptosis [9] was 10.6% and the late apoptosis [9] was 16.9%. For the same compound, the necrosis-mediated cell death [9] was 5.06%, the “necrosis-mediated cell death, fold increase” value [9] was 4.18 fold and the “total apoptotic cell death” value [9] was 27.63%. The “total apoptotic cell death, fold vs control” value [9] was 26 fold, the early apoptosis [10] was 23.61% and the late apoptosis [10] was 9.34%. For the same compound, the necrosis-induced cell death [10] was 6.01%, the “necrosis-induced cell death, fold increase” value [10] was 6.1 fold and the “total apoptotic cell death” value [10] was 32.95%. For the same compound, the “total apoptotic cell death, fold increase” value [10] was 34.68 fold.

`C#Cc1cccc(Nc2ncnc3cc(OCCOC)c(OCCOC)cc23)c1` [Erlotinib, reference compound] showed an IC50 [1] of 2910 nM, an IC50 ([2]; MCF7, read-out: IC50 (MCF-7)) of 2510 nM and a total protein [3, 14] of 6.2 ± 0.47 g/dL. The tumor volume [3, 14] was 114.6 ± 12.5 mm^3 and the tumor weight [3, 15] was 69.3 mg and 69.3 ± 2.19 mg.

For `c1ccc(CSc2nc(-c3cc4ccccc4[nH]3)n[nH]2)cc1` [I, 3-Benzylsulfanyl-5-(1H-indol-2-yl)-2H-1,2,4-triazole], the “IC50 (HEPG-2)” value [11] is listed as 3.58 µg/mL (≈ 11.7 µM) and the “IC50 (MCF-7)” value [12] is listed as 4.53 µg/mL (≈ 14.8 µM).

For `CNC(=O)c1cc(Oc2ccc(NC(=O)Nc3ccc(Cl)c(C(F)(F)F)c3)cc2)ccn1` [Sorafenib], the IC50 [13] is listed as 2130 nM.

For `COc1cccc2c1C(=O)c1c(O)c3c(c(O)c1C2=O)C[C@@](O)(C(=O)CO)C[C@@H]3O[C@H]1C[C@H](N)[C@H](O)[C@H](C)O1` [doxorubicin], the “IC50 (HEPG-2)” value [11] is listed as 4.0 µg/mL (≈ 7.36 µM) and the “IC50 (MCF-7)” value [12] is listed as 4.0 µg/mL (≈ 7.36 µM).
